Assays:
[1] = system: Escherichia coli; test: Antibacterial activity against Escherichia coli ATCC 25922 assessed as zone of inhibition at 1000 ug/ml after 24 hrs by agar diffusion method; type: functional; details: ATCC 25922, 24 h, read-out: IZ
Outline: (§1)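 Well diffusion on Mueller-Hinton agar seeded with 24 h old bacterial cultures. Test compounds were dissolved in DMSO at 1 and 0.5 mg/mL and added to labeled wells. Plates were incubated 24 h at 37 °C. The inhibition zone around each well was measured in mm. Triplicate experiments, standard deviation calculated.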

[2] = system: Escherichia coli; test: Antibacterial activity against Escherichia coli ATCC 25922 assessed as zone of inhibition at 500 ug/ml after 24 hrs by agar diffusion method; type: functional; details: ATCC 25922, 24 h, read-out: IZ; outline: as §1
[3] = system: Staphylococcus aureus; test: Antibacterial activity against Staphylococcus aureus assessed as zone of inhibition at 1000 ug/ml after 24 hrs by agar diffusion method; type: functional; details: read-out: IZ; outline: as §1
[4] = system: Staphylococcus aureus; test: Antibacterial activity against Staphylococcus aureus assessed as zone of inhibition at 500 ug/ml after 24 hrs by agar diffusion method; type: functional; details: read-out: IZ; outline: as §1
[5] = system: Bacillus subtilis; test: Antibacterial activity against Bacillus subtilis assessed as zone of inhibition at 1000 ug/ml after 24 hrs by agar diffusion method; type: functional; details: read-out: IZ; outline: as §1
[6] = system: Bacillus subtilis; test: Antibacterial activity against Bacillus subtilis assessed as zone of inhibition at 500 ug/ml after 24 hrs by agar diffusion method; type: functional; details: read-out: IZ; outline: as §1
[7] = system: Salmonella typhimurium; test: Antibacterial activity against Salmonella Typhimurium assessed as zone of inhibition at 1000 ug/ml after 24 hrs by agar diffusion method; type: functional, Salmonella enterica subsp. enterica serovar Typhimurium; details: Salmonella enterica, read-out: IZ; outline: as §1
[8] = system: Salmonella typhimurium; test: Antibacterial activity against Salmonella Typhimurium assessed as zone of inhibition at 500 ug/ml after 24 hrs by agar diffusion method; type: functional, Salmonella enterica subsp. enterica serovar Typhimurium; details: Salmonella enterica, read-out: IZ; outline: as §1
[9] = system: Clostridium perfringens; test: Antibacterial activity against Clostridium perfringens assessed as zone of inhibition at 1000 ug/ml after 24 hrs by agar diffusion method; type: functional; details: read-out: IZ
Outline: (§2)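 Well diffusion on Mueller-Hinton agar seeded with 24 h old cultures. Compounds dissolved in DMSO at 1 and 0.5 mg/mL and added to wells punched with a sterile cork borer, with a DMSO-only control. Plates incubated 24 h at 37 °C. Read-out was the inhibition zone in mm, run in triplicate, standard deviation calculated.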

[10] = system: Clostridium perfringens; test: Antibacterial activity against Clostridium perfringens assessed as zone of inhibition at 500 ug/ml after 24 hrs by agar diffusion method; type: functional; details: read-out: IZ; outline: as §2
[11] = system: Pseudomonas aeruginosa; test: Antibacterial activity against Pseudomonas aeruginosa ATCC 27853 assessed as zone of inhibition at 1000 ug/ml after 24 hrs by agar diffusion method; type: functional; details: ATCC 27853, 24 h, read-out: IZ; outline: as §1
[12] = system: Pseudomonas aeruginosa; test: Antibacterial activity against Pseudomonas aeruginosa ATCC 27853 assessed as zone of inhibition at 500 ug/ml after 24 hrs by agar diffusion method; type: functional; details: ATCC 27853, 24 h, read-out: IZ; outline: as §1
[13] = system: Candida albicans; test: Antifungal activity against Candida albicans at 1000 ug/ml after 72 hrs by agar diffusion method by agar diffusion method; type: functional; details: read-out: DIZ
Outline: (§3)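 Fungal spores were suspended in normal saline (one loopful in 3 mL) and lawned on agar plates. Wells were punched with a sterile cork borer and loaded with test compound in DMSO at the different concentrations. A DMSO solvent control was included. Petri dishes were prepared in triplicate and held at 25 °C for 72 h.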

[14] = system: Candida albicans; test: Antifungal activity against Candida albicans at 500 ug/ml after 72 hrs by agar diffusion method; type: functional; details: read-out: DIZ; outline: as §3
[15] = system: Nannizzia gypsea; test: Antifungal activity against Microsporum gypseum at 1000 ug/ml after 72 hrs by agar diffusion method; type: functional; details: read-out: DIZ; outline: as §3
[16] = system: Nannizzia gypsea; test: Antifungal activity against Microsporum gypseum at 500 ug/ml after 72 hrs by agar diffusion method; type: functional; details: read-out: DIZ; outline: as §3
[17] = system: Aspergillus flavus; test: Antifungal activity against Aspergillus flavus at 1000 ug/ml after 72 hrs by agar diffusion method; type: functional; details: read-out: DIZ; outline: as §3
[18] = system: Aspergillus flavus; test: Antifungal activity against Aspergillus flavus at 500 ug/ml after 72 hrs by agar diffusion method; type: functional; details: read-out: DIZ; outline: as §3
[19] = system: Aspergillus niger; test: Antifungal activity against Aspergillus niger at 1000 ug/ml after 72 hrs by agar diffusion method; type: functional; details: read-out: DIZ; outline: as §3
[20] = system: Aspergillus niger; test: Antifungal activity against Aspergillus niger at 500 ug/ml after 72 hrs by agar diffusion method; type: functional; details: read-out: DIZ; outline: as §3
[21] = system: Trichophyton rubrum; test: Antifungal activity against Trichophyton rubrum at 1000 ug/ml after 72 hrs by agar diffusion method; type: functional; details: read-out: DIZ; outline: as §3
[22] = system: Trichophyton rubrum; test: Antifungal activity against Trichophyton rubrum at 500 ug/ml after 72 hrs by agar diffusion method; type: functional; details: read-out: DIZ; outline: as §3

Structure (SMILES)	zone of inhibition at 1000 µg/mL [1] [mm]	zone of inhibition at 500 µg/mL [2] [mm]	zone of inhibition at 1000 µg/mL [3] [mm]	zone of inhibition at 500 µg/mL [4] [mm]	zone of inhibition at 1000 µg/mL [5] [mm]	zone of inhibition at 500 µg/mL [6] [mm]	zone of inhibition at 1000 µg/mL [7] [mm]	zone of inhibition at 500 µg/mL [8] [mm]	zone of inhibition at 1000 µg/mL [9] [mm]	zone of inhibition at 500 µg/mL [10] [mm]	zone of inhibition at 1000 µg/mL [11] [mm]	zone of inhibition at 500 µg/mL [12] [mm]	zone of inhibition at 1000 µg/mL [13] [mm]	zone of inhibition at 500 µg/mL [14] [mm]	zone of inhibition at 1000 µg/mL [15] [mm]	zone of inhibition at 500 µg/mL [16] [mm]	zone of inhibition at 1000 µg/mL [17] [mm]	zone of inhibition at 500 µg/mL [18] [mm]	zone of inhibition at 1000 µg/mL [19] [mm]	zone of inhibition at 500 µg/mL [20] [mm]	further results
c1ccc(-c2ccc(-c3n[nH]cc3-c3nc(-c4ccccc4)c(-c4ccccc4)[nH]3)cc2)cc1	3	2	2	1	3	2	4	3	2	1	4	3	9	8	5	4	9	7	10	9	zone of inhibition at 1000 µg/mL [21]: 9 mm; zone of inhibition at 500 µg/mL [22]: 8 mm
Cc1ccc(-c2n[nH]cc2-c2nc(-c3ccccc3)c(-c3ccccc3)[nH]2)cc1	14	8	7	6	8	7	6	5	6	5	6	4	10	9	3	2	10	9	10	9	zone of inhibition at 1000 µg/mL [21]: 12 mm; zone of inhibition at 500 µg/mL [22]: 11 mm
Clc1cc(-c2n[nH]cc2-c2nc(-c3ccccc3)c(-c3ccccc3)[nH]2)c(Cl)s1	6	5	6	5	4	3	7	6	8	7	6	5	10	9	5	4	10	9	10	9	zone of inhibition at 1000 µg/mL [21]: 10 mm; zone of inhibition at 500 µg/mL [22]: 9 mm
CSc1ccc(-c2n[nH]cc2-c2nc(-c3ccc(Br)cc3)c(-c3ccc(Br)cc3)[nH]2)cc1	3	2	3	2	5	4	4	3	4	3	3	2	12	11	4	3	13	12	6	5	zone of inhibition at 1000 µg/mL [21]: 8 mm; zone of inhibition at 500 µg/mL [22]: 7 mm
Clc1ccc(-c2n[nH]cc2-c2nc(-c3ccc(Br)cc3)c(-c3ccc(Br)cc3)[nH]2)c(Cl)c1	5	4	4	3	5	4	4	3	3	2	5	4	9	8	4	3	5	4	5	4	zone of inhibition at 1000 µg/mL [21]: 10 mm; zone of inhibition at 500 µg/mL [22]: 9 mm
Brc1ccc(-c2nc(-c3c[nH]nc3-c3ccc(-c4ccccc4)cc3)[nH]c2-c2ccc(Br)cc2)cc1	3	2	2	1	4	3	3	2	2	1	2	1	3	2	2	1	4	3	3	2	zone of inhibition at 1000 µg/mL [21]: 4 mm; zone of inhibition at 500 µg/mL [22]: 3 mm

Source: ChEMBL document CHEMBL1806356, “Synthesis, characterization and antimicrobial studies of some new pyrazole incorporated imidazole derivatives” (Eur J Med Chem, 2011)
